Converted amounts (≈) assume the structure as drawn. The source made the active and inactive calls. The rule behind the calls is not given here.
What was measured:
Bacillus anthracis = test: Antibacterial activity against Bacillus anthracis at 1mM by almar blue dye reduction assay; format: functional, organism-based
Bacillus cereus = test: Antibacterial activity against Bacillus cereus at 1 mM by almar blue dye reduction assay; format: functional, organism-based
Method in brief: (§1)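 Single-point primary screen at 1 mM using Alamar Blue dye reduction as the growth read-out.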

Staphylococcus aureus = test: Antibacterial activity against Staphylococcus aureus at 1 mM by almar blue dye reduction assay; format: functional, organism-based; method in brief: as §1
Escherichia coli = test: Antibacterial activity against Escherichia coli at 1 mM by almar blue dye reduction assay; format: functional, organism-based; method in brief: as §1
Pseudomonas aeruginosa = test: Antibacterial activity against Pseudomonas aeruginosa at 1 mM by almar blue dye reduction assay; format: functional, organism-based; method in brief: as §1
Candida albicans = test: Antifungal activity against Candida albicans at 1 mM by almar blue dye reduction assay; format: functional, organism-based; method in brief: as §1
Cryptococcus neoformans = test: Antifungal activity against Cryptococcus neoformans at 1 mM by almar blue dye reduction assay; format: functional, organism-based; method in brief: as §1
Saccharomyces cerevisiae = test: Antifungal activity against Saccharomyces cerevisiae at 1 mM by almar blue dye reduction assay; format: functional, organism-based; method in brief: as §1
Bacillus subtilis [1] = test: Antibacterial activity against Bacillus subtilis by almar blue dye reduction assay; format: functional
Method in brief: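 Compounds advanced from the 1 mM screen were tested over a dilution series, with a top concentration of 1 mM, using Alamar Blue dye reduction. MIC is the lowest concentration with no dye reduction. Where inhibition was partial with some growth at the top concentration, the value is reported as '>'.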

Bacillus subtilis [2] = test: Antibacterial activity against Bacillus subtilis at 1 mM by almar blue dye reduction assay; format: functional, organism-based; method in brief: as §1

Row | SMILES | Activity (Bacillus anthracis) | Activity (Bacillus cereus) | Activity (Staphylococcus aureus) | Activity (Escherichia coli) | Activity (Pseudomonas aeruginosa) | Activity (Candida albicans) | Activity (Cryptococcus neoformans) | Activity (Saccharomyces cerevisiae) | MIC (Bacillus subtilis [1]) | Activity (Bacillus subtilis [2])
1 | C[C@H](C[C@@H]1CC[C@H]([C@@H](C)C(=O)N2CCN(CC3CCCO3)CC2)O1)n1cc(C#Cc2ccc(C(F)(F)F)cc2)nn1 (stereo partly drawn) | inactive | inactive | inactive | inactive | inactive | inactive | inactive | inactive | 820 µg/mL (≈ 1430 µM) | –
2 | C[C@H](C[C@@H]1CC[C@H]([C@@H](C)C(=O)N2CCN(CC3CCCO3)CC2)O1)n1cc(C#Cc2ccc(-c3ccccc3)cc2)nn1 (stereo partly drawn) | inactive | inactive | inactive | inactive | inactive | inactive | inactive | inactive | 560 µg/mL (≈ 963 µM) | –
3 | CC(C)NC(=O)[C@H](C)[C@H]1CC[C@@H](C[C@@H](C)n2cc(C#CC3=CCCCC3)nn2)O1 | inactive | inactive | inactive | inactive | inactive | inactive | inactive | inactive | – | inactive
4 | C[C@H](C[C@@H]1CC[C@H]([C@@H](C)C(=O)N2CCCC2)O1)n1cc(C#CCOc2ccccc2)nn1 | inactive | inactive | inactive | inactive | inactive | inactive | inactive | inactive | – | inactive
5 | C[C@H](C[C@@H]1CC[C@H]([C@@H](C)C(=O)N(C)Cc2ccccc2)O1)n1cc(C#CCN2CCOCC2)nn1 | inactive | inactive | inactive | inactive | inactive | inactive | inactive | inactive | – | inactive
6 | Cc1cccc(NC(=O)NCC#Cc2cn([C@H](C)CC3CCC([C@@H](C)C(=O)N4CCN(CC5CCCO5)CC4)O3)nn2)c1 (single isomer, unassigned) | inactive | inactive | inactive | inactive | inactive | inactive | inactive | inactive | – | inactive
7 | COc1ccc(OCC#Cc2cn([C@H](C)C[C@@H]3CC[C@H]([C@@H](C)C(=O)N(C)Cc4ccccc4)O3)nn2)cc1 | inactive | inactive | inactive | inactive | inactive | inactive | inactive | inactive | – | inactive
8 | CCN(CC)C(=O)[C@H](C)C1CCC(C[C@@H](C)n2cc(C#CCOC(=O)Nc3cccc(C)c3)nn2)O1 (single isomer, unassigned) | inactive | inactive | inactive | inactive | inactive | inactive | inactive | inactive | – | inactive
9 | COc1cccc(OCC#Cc2cn([C@H](C)C[C@@H]3CC[C@H]([C@@H](C)C(=O)NC(C)C)O3)nn2)c1OC | inactive | inactive | inactive | inactive | inactive | inactive | inactive | inactive | – | inactive
10 | C[C@H](CC1CCC([C@@H](C)C(=O)N(C)Cc2ccccc2)O1)n1cc(C#CCNC(=O)OCc2ccccc2)nn1 (single isomer, unassigned) | inactive | inactive | inactive | inactive | inactive | inactive | inactive | inactive | – | inactive
11 | CC(C)NC(=O)[C@H](C)[C@H]1CC[C@@H](C[C@@H](C)n2cc(C#Cc3ccc(-c4ccccc4)cc3)nn2)O1 | inactive | inactive | inactive | inactive | inactive | inactive | inactive | inactive | – | inactive
12 | C[C@H](C[C@@H]1CC[C@H]([C@@H](C)C(=O)N2CCN(CC3CCCO3)CC2)O1)n1cc(C#CCc2ccccc2)nn1 (stereo partly drawn) | inactive | inactive | inactive | inactive | inactive | inactive | inactive | inactive | – | inactive
13 | C[C@H](C[C@@H]1CC[C@H]([C@@H](C)C(=O)N2CCN(CC3CCCO3)CC2)O1)n1cc(C#CCC2CCCC2)nn1 (stereo partly drawn) | inactive | inactive | inactive | inactive | inactive | inactive | inactive | inactive | – | inactive
14 | CC(C)NC(=O)[C@H](C)[C@H]1CC[C@@H](C[C@@H](C)n2cc(C#Cc3cccc4ccccc34)nn2)O1 | inactive | inactive | inactive | inactive | inactive | inactive | inactive | inactive | – | inactive
15 | CCN(CC)C(=O)[C@H](C)[C@H]1CC[C@@H](C[C@@H](C)n2cc(C#CCN3CCN(c4ccccc4)CC3)nn2)O1 | inactive | inactive | inactive | inactive | inactive | inactive | inactive | inactive | – | inactive
16 | C[C@H](C[C@@H]1CC[C@H]([C@@H](C)C(=O)N2CCCC2)O1)n1cc(C#Cc2ccc(C(F)(F)F)cc2)nn1 | inactive | inactive | inactive | inactive | inactive | inactive | inactive | inactive | – | inactive
17 | C[C@H](CC1CCC([C@@H](C)C(=O)N2CCN(CC3CCCO3)CC2)O1)n1cc(C#CCCCC#N)nn1 (single isomer, unassigned) | inactive | inactive | inactive | inactive | inactive | inactive | inactive | inactive | – | inactive
18 | C[C@H](CC1CCC([C@@H](C)C(=O)N2CCN(CC3CCCO3)CC2)O1)n1cc(C#CCNC(=O)OCc2ccccc2)nn1 (single isomer, unassigned) | inactive | inactive | inactive | inactive | inactive | inactive | inactive | inactive | – | inactive
19 | CCN(CC)C(=O)[C@H](C)[C@H]1CC[C@@H](C[C@@H](C)n2cc(C#CCN(C)CCc3ccccc3)nn2)O1 | inactive | inactive | inactive | inactive | inactive | inactive | inactive | inactive | – | inactive
20 | CCCCCC#Cc1cn([C@H](C)C[C@@H]2CC[C@H]([C@@H](C)C(=O)NC(C)C)O2)nn1 | inactive | inactive | inactive | inactive | inactive | inactive | inactive | inactive | – | inactive
21 | CCOC(=O)C#Cc1cn([C@H](C)CC2CCC([C@@H](C)C(=O)NC(C)C)O2)nn1 (single isomer, unassigned) | inactive | inactive | inactive | inactive | inactive | inactive | inactive | inactive | – | inactive
22 | CCN(CC)C(=O)[C@H](C)C1CCC(C[C@@H](C)n2cc(C#CCOC(=O)OCc3ccccc3)nn2)O1 (single isomer, unassigned) | inactive | inactive | inactive | inactive | inactive | inactive | inactive | inactive | – | inactive
